# In ChEMBL document CHEMBL3352663, “Inhibition of group IVA cytosolic phospholipase A2 by thiazolyl ketones in vitro, ex vivo, and in vivo” (J Med Chem, 2014):
# Active and inactive are the calls of the source. The rule behind the calls is not given here.
# Experiments:
# [1] = target: T1, Cytosolic phospholipase A2 (Homo sapiens) (UniProt P47712); test: Inhibition of human recombinant GIVA cPLA2 using 400 uM Triton X-100/97 uM PAPC/1.8 uM 14C-labeled PAPC/3uM PIP2 substrate mixedmicelles at 0.091 mole fraction
# T1 sequence (whole entry): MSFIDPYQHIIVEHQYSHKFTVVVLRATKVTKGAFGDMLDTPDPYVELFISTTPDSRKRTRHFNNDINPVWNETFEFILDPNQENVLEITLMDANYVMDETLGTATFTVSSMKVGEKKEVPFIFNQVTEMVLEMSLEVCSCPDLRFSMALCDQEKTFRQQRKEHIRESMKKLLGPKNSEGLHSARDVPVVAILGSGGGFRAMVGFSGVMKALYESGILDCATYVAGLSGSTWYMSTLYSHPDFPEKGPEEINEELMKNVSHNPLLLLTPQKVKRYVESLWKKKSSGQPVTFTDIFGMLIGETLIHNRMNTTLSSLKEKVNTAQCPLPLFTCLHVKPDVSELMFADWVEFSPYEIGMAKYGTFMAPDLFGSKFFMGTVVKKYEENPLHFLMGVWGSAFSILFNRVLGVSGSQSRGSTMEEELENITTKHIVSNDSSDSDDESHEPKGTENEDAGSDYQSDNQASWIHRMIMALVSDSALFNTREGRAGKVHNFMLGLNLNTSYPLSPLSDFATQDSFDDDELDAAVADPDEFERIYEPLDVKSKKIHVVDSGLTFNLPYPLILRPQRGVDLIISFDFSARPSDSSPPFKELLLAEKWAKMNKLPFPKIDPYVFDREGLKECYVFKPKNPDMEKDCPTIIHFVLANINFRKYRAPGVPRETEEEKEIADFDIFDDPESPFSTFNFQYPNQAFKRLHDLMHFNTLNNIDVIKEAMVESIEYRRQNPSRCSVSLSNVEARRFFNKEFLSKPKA
# [2] = tested on: SW982; test: Inhibition of IL-1beta-induced oleic acid release in human SW982 cells using [3H]OA at 0 to 20 uM by liquid scintillation counting; format: functional, cell-based
# [3] = species on record: Homo sapiens; test: Inhibition of human recombinant GV sPLA2 using 400 uM Triton X-100/98.3 uM PAPC/1.7 uM 14C-labeled PAPC substrate mixedmicelles at 1 uM
# [4] = tested on: SW982; test: Inhibition of IL-1beta-induced arachidonic acid release in human SW982 cells using [3H]AA by liquid scintillation counting; format: functional, cell-based
# How it was run: (§1)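 SW982 synovial sarcoma cells were serum-starved and labelled overnight with 3H-AA (0.4 µCi/mL) and 14C-OA (0.067 µCi/mL), then washed with PBS/fBSA. They were pretreated 1 h with inhibitor (10 µM single point, or 0-20 µM for IC50), then stimulated with IL-1β 10 ng/mL for 4 h. Released radioactivity was counted by scintillation relative to total incorporated label; DMSO served as vehicle; ≥3 independent experiments in triplicate.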
# [5] = target: T1, Cytosolic phospholipase A2 (Homo sapiens); test: Inhibition of human recombinant GIVA cPLA2 at 1 uM in vitro vesicle assay
# How it was run: (§2)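 Recombinant human GIVA cPLA2 was preincubated with 1% DMSO ± inhibitor (80 s at 37 °C, then 10 min at 25 °C). Sonicated vesicles of 1-palmitoyl-2-[14C]arachidonyl-PC (0.2 μM) were added and incubated 1 h at 37 °C. The reaction was stopped with chloroform/methanol. Single-point tests used 1 µM inhibitor; IC50 determinations used 0-3 µM.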
# [6] = target: T2, Cytosolic phospholipase A2 (Homo sapiens, UniProt P47712); test: Inhibition of human recombinant GIVA cPLA2 in vitro vesicle assay
# T2 sequence (P47712 whole entry): T1 sequence (whole entry)
# How it was run: as §2
# [7] = tested on: SW982; test: Inhibition of IL-1beta-induced arachidonic acid release in human SW982 cells using [3H]AA at 10 uM by liquid scintillation counting; format: functional; conditions: for inhibition at 10 µM: SW982, 4 h
# How it was run: as §1
# [8] = tested on: SW982; test: Inhibition of IL-1beta-induced oleic acid release in human SW982 cells using [3H]OA at 10 uM by liquid scintillation counting; format: functional; conditions: SW982, 4 h
# [9] = target: T1, Cytosolic phospholipase A2 (Homo sapiens); test: Inhibition of human recombinant GIVA cPLA2 using 400 uM Triton X-100/97 uM PAPC/1.8 uM 14C-labeled PAPC/3uM PIP2 substrate mixedmicelles
# How it was run: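 Modified Dole assay of recombinant human GIVA cPLA2. Mixed micelles contained 400 µM Triton X-100, 97 µM PAPC, 1.8 µM 14C-PAPC and 3 µM PIP2 in 100 mM HEPES pH 7.5 with 90 µM CaCl2, 2 mM DTT and 0.1 mg/mL BSA. Percent inhibition was measured at 0.091 mole fraction inhibitor. XI(50) is the mole fraction giving 50% inhibition.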
# [10] = tested on: Mus musculus; test: Antiinflammatory activity in DBA/1 mouse […] model assessed as reduction in articular cavity at 7.5 mg/kg, ip treatment started on day 21 after second […] measured on day 32; format: functional, organism-based; set-up: dose 7.5 mg/kg
# How it was run: (§3)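 Prophylactic collagen-induced arthritis in male DBA/1 mice. Bovine type II collagen (2 mg/mL) was emulsified 1:1 in Freund's complete adjuvant and 0.1 mL injected at the tail base on day 0, with a booster on day 21. Daily ip dosing in DMSO at 2 mL/Kg began 1 h before the booster. Arthritis index was scored through day 41. Histology groups were killed at day 32 after […] of dosing; hind paws were scored blind (0-5) for infiltration, hyperplasia and damage.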
# [11] = tested on: Mus musculus; test: Antiinflammatory activity in DBA/1 mouse […] model assessed as reduction in peripheral tissue inflammatory cell infiltration at 7.5 mg/kg, ip treatment started on day 21 after […] measured on day 32; format: functional, organism-based; set-up: dose 7.5 mg/kg
# How it was run: as §3
# [12] = tested on: Mus musculus; test: Antiinflammatory activity in DBA/1 mouse […] assessed as reduction in capillary and synovial hyperplasia at 7.5 mg/kg, ip treatment started on day 21 after […] measured on day 32; format: functional, organism-based; set-up: dose 7.5 mg/kg
# How it was run: as §3
# [13] = tested on: Mus musculus; test: Reduction in PGE2 level in DBA/1 mouse plasma at 0.3 mg/kg, ip by EIA analysis relative to control; format: functional, organism-based; set-up: dose 0.3 mg/kg
# How it was run: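 Plasma came from collagen-induced arthritic DBA/1 mice at termination, about 5 h after the last daily ip dose. Samples were diluted 1:1000-1:6000 in EIA buffer and incubated 18 h at 4 °C in a PGE2 EIA, read at OD550. Levels are expressed relative to DMSO-vehicle arthritic mice; n=10-11 per group, ±SD.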
# [14] = Homo sapiens, SW982, 4 h, read-out: IC50
smiles,measurement,setting,value
CCCCCCCCCCCCOCC(=O)c1nc(C(=O)OCC)cs1,inhibition,[1],48%
same,inhibition,[2],inactive
same,inhibition,[3],48%
same,IC50,[4]; sw982,Not Active
same,inhibition,[5],21%
same,IC50,[6],Not Active
same,inhibition at 10 µM,[7],9%
CCCCCCCCc1ccc(OCC(=O)c2nc(CC(=O)OCC)cs2)cc1,inhibition,[1],64%
same,inhibition,[3],50%
same,IC50,[4]; [14],5 µM
same,inhibition,[5],25%
same,inhibition at 10 µM,[8],20%
same,IC50,[6],Not Active
same,inhibition at 10 µM,[7],71%
CCCCCCCCc1ccc(OCC(=O)c2nc3ccccc3s2)cc1,inhibition,[1],> 90%
same,inhibition,[3],55%
same,IC50,[4]; [14],5.3 µM
same,XI50 (mole fraction),[9],0.06
same,inhibition,[5],inactive
same,inhibition at 10 µM,[8],35%
same,inhibition at 10 µM,[7],71%
O=C(COc1ccc(-c2ccccc2)cc1)c1nccs1,inhibition,[1],80%
same,inhibition,[3],41%
same,IC50,[4]; [14],2.8 µM
same,inhibition,[5],26%
same,inhibition at 10 µM,[8],25%
same,IC50,[6],Not Active
same,inhibition at 10 µM,[7],73%
O=C(COc1ccc(F)cc1)c1nccs1,inhibition,[1],58%
same,inhibition,[3],4%
same,inhibition,[5],7%
same,inhibition at 10 µM,[8],25%
same,IC50,[6],Not Active
same,inhibition,[7],inactive
CCCCCCCCc1ccc(OCC(=O)c2nccs2)cc1,inhibition,[1],> 90%
same,inhibition,[2],inactive
same,inhibition,[3],46%
same,IC50,[4]; [14],3.6 µM
same,XI50 (mole fraction),[9],0.02
same,inhibition,[5],43%
same,inhibition at 10 µM,[7],> 90%
CN(Cc1cnc2nc(N)nc(N)c2n1)c1ccc(C(=O)N[C@@H](CCC(=O)O)C(=O)O)cc1,inhibition,[10],inactive
same,inhibition,[11],inactive
same,inhibition,[12],inactive
same,inhibition,[13],Active
O=C(COc1ccccc1)c1nccs1,inhibition,[1],40%
same,inhibition,[3],0%
same,IC50,[4]; sw982,Not Active
same,inhibition,[5],26%
same,inhibition at 10 µM,[8],20%
same,IC50,[6],Not Active
same,inhibition at 10 µM,[7],12%
CCCCCCCCCCCCOCC(=O)c1nc(CC(=O)OCC)cs1,inhibition,[1],49%
same,inhibition,[2],inactive
same,inhibition,[3],55%
same,inhibition,[5],inactive
same,inhibition,[7],inactive
